In ChEMBL document CHEMBL1155581, “A-Type proanthocyanidin trimers from cranberry that inhibit adherence of uropathogenic P-fimbriated Escherichia coli” (J Nat Prod, 2000):
Calls of active or inactive are those of the source. The calls are words filed in the database; no cut-off is given here.

Key:
Type in all cases: functional, organism-based
Escherichia coli [1] = assay: Antiadherent activity against P-fimbriated Escherichia coli in human erythrocyte assessed as suppression of agglutination using latex beads coated with P receptor analogue at 2.4 mg/ml
In short: (§1)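 Uropathogenic P-fimbriated E. coli from patient urine, grown in tryptose broth 16 h at 37 °C, then overnight on CFA plates. Washed cells at 5 × 10^8/mL in PBS pH 7.0. Compounds in PBS neutralized with 1 N NaOH, 2-fold serial dilutions, 30 µL with 10 µL bacteria for 10 min at RT with shaking. 3% A1 Rh+ human RBCs or P-receptor-coated latex beads added separately, 20 min RT. Agglutination suppression scored microscopically (+/−).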

Escherichia coli [2] = assay: Antiadherent activity against P-fimbriated Escherichia coli in human erythrocyte assessed as suppression of agglutination using latex beads coated with P receptor analogue at 0.15 mg/ml; in short: as §1
Escherichia coli [3] = assay: Antiadherent activity against P-fimbriated Escherichia coli in human erythrocyte assessed as suppression of agglutination using latex beads coated with P receptor analogue at 0.6 mg/ml; in short: as §1
Escherichia coli [4] = assay: Antiadherent activity against P-fimbriated Escherichia coli in human erythrocyte assessed as suppression of agglutination using latex beads coated with P receptor analogue at 0.3 mg/ml; in short: as §1
Escherichia coli [5] = assay: Antiadherent activity against P-fimbriated Escherichia coli in human erythrocyte assessed as suppression of agglutination using latex beads coated with P receptor analogue at 1.2 mg/ml; in short: as §1

Compound: Oc1cc(O)c2c(c1)O[C@@]1(c3ccc(O)c(O)c3)Oc3cc(O)c4c(c3[C@@H]2[C@H]1O)O[C@H](c1ccc(O)c(O)c1)[C@H](O)C4
- Activity (Escherichia coli [1]): Active
- Activity (Escherichia coli [2]): inactive
- Activity (Escherichia coli [3]): inactive
- Activity (Escherichia coli [4]): inactive
- Activity (Escherichia coli [5]): inactive

Compound: Oc1cc(O)c2c(c1)O[C@H](c1ccc(O)c(O)c1)[C@H](O)[C@H]2c1c(O)cc2c(c1O)[C@@H]1c3c(cc(O)c4c3O[C@H](c3ccc(O)c(O)c3)[C@H](O)C4)O[C@](c3ccc(O)c(O)c3)(O2)[C@@H]1O
- Activity (Escherichia coli [1]): Active
- Activity (Escherichia coli [2]): inactive
- Activity (Escherichia coli [3]): Active
- Activity (Escherichia coli [4]): Active
- Activity (Escherichia coli [5]): Active

Compound: Oc1cc(O)c2c(c1)O[C@H](c1ccc(O)c(O)c1)[C@H](O)C2
- Activity (Escherichia coli [1]): inactive
- Activity (Escherichia coli [2]): inactive
- Activity (Escherichia coli [3]): inactive
- Activity (Escherichia coli [4]): inactive
- Activity (Escherichia coli [5]): inactive

Compound: Oc1cc(O)c2c(c1)O[C@@]1(c3ccc(O)c(O)c3)Oc3cc(O)c4c(c3[C@@H]2[C@H]1O)O[C@H](c1ccc(O)c(O)c1)[C@H](O)[C@H]4c1c(O)cc(O)c2c1O[C@H](c1ccc(O)c(O)c1)[C@H](O)C2 [CINNAMTANNIN B1]
- Activity (Escherichia coli [1]): Active
- Activity (Escherichia coli [2]): Not Active
- Activity (Escherichia coli [3]): Active
- Activity (Escherichia coli [4]): Active
- Activity (Escherichia coli [5]): Active

Compound: Oc1cc(O)c2c(c1)O[C@H](c1ccc(O)c(O)c1)[C@H](O)[C@H]2c1c(O)cc(O)c2c1O[C@H](c1ccc(O)c(O)c1)[C@H](O)C2
- Activity (Escherichia coli [1]): inactive
- Activity (Escherichia coli [2]): inactive
- Activity (Escherichia coli [3]): inactive
- Activity (Escherichia coli [4]): inactive
- Activity (Escherichia coli [5]): inactive

Compound: Oc1cc(O)c2c(c1)O[C@H](c1ccc(O)c(O)c1)[C@H](O)[C@H]2c1c(O)cc(O)c2c1O[C@@]1(c3ccc(O)c(O)c3)Oc3cc(O)c4c(c3[C@@H]2[C@H]1O)O[C@H](c1ccc(O)c(O)c1)[C@H](O)C4
- Activity (Escherichia coli [1]): Active
- Activity (Escherichia coli [2]): inactive
- Activity (Escherichia coli [3]): Active
- Activity (Escherichia coli [4]): inactive
- Activity (Escherichia coli [5]): Active
